# How the values were obtained:
# Coxsackievirus B1 = assay: Antiviral activity against human coxsackievirus B1 infected in human HeLa cells assessed as reduction in virus-induced cytopathicity incubated for 3 days by MTT assay; type: functional, cell-based; conditions: Enterovirus B, 72 h
# Method in brief: (§1)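 HeLa cells infected with enterovirus (coxsackievirus B1 or B3); protection from virus-induced cytopathic effect measured. EC50 is the concentration restoring 50% viability of the infected cells. Pleconaril served as reference.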
# [1] = Cytotoxicity in human HeLa cells assessed as reduction in cell viability incubated for 3 days by MTT assay; type: cell-based
# Method in brief: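 Uninfected HeLa cells; CC50 is the concentration lowering cell viability by 50%.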
# Coxsackievirus B3 = assay: Antiviral activity against human coxsackievirus B3 infected in human HeLa cells assessed as reduction in virus-induced cytopathicity incubated for 3 days by MTT assay; type: functional, cell-based; conditions: Enterovirus B, 72 h; method in brief: as §1
# Poliovirus 3 = assay: Antiviral activity against human poliovirus 3 infected in human HeLa cells assessed as reduction in virus-induced cytopathicity incubated for 3 days by MTT assay; type: functional, cell-based; conditions: Enterovirus C, 72 h
# Method in brief: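 Cytopathic-effect reduction assay in HeLa cells infected with coxsackievirus B1, B3 or poliovirus 3, with pleconaril as reference. EC50 is the concentration that improves viability of infected HeLa cells by 50%. CC50 is the concentration that reduces viability of uninfected HeLa cells by 50%. SI is CC50/EC50.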
# rhinovirus B14 = assay: Antiviral activity against human rhinovirus 14 infected in human H1HeLa cells assessed as reduction in virus-induced cytopathicity incubated for 3 days by MTT assay; type: functional, cell-based; conditions: Rhinovirus B, H1-HeLa, 72 h
# Method in brief: (§2)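 H1 HeLa cells infected with rhinovirus (14, 21 or 71); EC50 is the concentration restoring 50% viability of the infected cells. Pleconaril served as reference.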
# [2] = Antiviral activity against human rhinovirus 71 infected in human H1HeLa cells assessed as reduction in virus-induced cytopathicity incubated for 3 days by MTT assay; type: functional, cell-based, Human rhinovirus A71; conditions: Rhinovirus A, H1-HeLa, 72 h; method in brief: as §2
# rhinovirus A21 = assay: Antiviral activity against human rhinovirus 21 infected in human H1HeLa cells assessed as reduction in virus-induced cytopathicity incubated for 3 days by MTT assay; type: functional, cell-based; conditions: Rhinovirus A, H1-HeLa, 72 h; method in brief: as §2
# [3] = Cytotoxicity in human H1HeLa cells assessed as reduction in cell viability incubated for 3 days by MTT assay; type: cell-based, H1-HeLa
# Method in brief: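 Uninfected H1 HeLa cells; CC50 is the concentration lowering cell viability by 50%.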
# Liver [4] = assay: Stability in rat liver microsomes assessed as compound remaining by mass spectrometry; type: ADME, microsome
# Method in brief: (§3)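 Phase I metabolic stability in human or rat liver microsomes, with buspirone as reference. Parent compound remaining was quantified by quantitative mass spectrometry and expressed as a percentage.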
# Liver [5] = assay: Stability in human liver microsomes assessed as compound remaining by mass spectrometry; type: ADME, microsome; method in brief: as §3
SMILES,EC50 (Coxsackievirus B1) [µM],CC50 at 72 h [1] [µM],EC50 (Coxsackievirus B3) [µM],EC50 (Poliovirus 3) [µM],EC50 (rhinovirus B14) [µM],EC50 [2] [µM],EC50 (rhinovirus A21) [µM],CC50 at 72 h [3] [µM],Stability (Liver [4]) [%],Stability (Liver [5]) [%]
COc1ccc(-n2c(=O)c3c4c(sc3n3cnnc23)CC(C(C)(C)C)CC4)cc1 (stereo not drawn),> 39.1,39.1,> 39.1,3.63,1.9,1.8,2.6,21.9,–,–
CC1CCCc2sc3c(c21)c(=O)n(-c1ccccc1)c1nncn31 (stereo not drawn),> 100,> 100,> 100,> 100,> 100,> 100,> 100,> 100,–,–
CC(C)(C)C1CCc2c(sc3c2c(=O)n(-c2ccccc2)c2nnc(S)n32)C1 (stereo not drawn),> 45.1,45.1,> 45.1,> 45.1,10.1,9.1,19.4,40.1,–,–
O=c1c2c3c(sc2n2cnnc2n1-c1ccccc1)CC(c1ccccc1)CC3 (stereo not drawn),> 27.5,27.5,> 27.5,> 27.5,19.4,> 27.6,> 27.6,27.6,–,–
CCCC1CCc2c(sc3c2c(=O)n(-c2ccccc2)c2nncn32)C1 (stereo not drawn),> 41,41,> 41,20,18.1,14,> 31.7,31.7,–,–
CC(C)(C)C1CCc2c(sc3c2c(=O)n(-c2ccccc2Cl)c2nncn32)C1 (stereo not drawn),19.5,26.3,16.2,1.84,2.5,3.9,14.7,20.7,–,–
CC(C)(C)C1CCc2c(sc3c2c(=O)n(-c2ccccc2)c2nnc(N)n32)C1 (stereo not drawn),> 45.9,45.9,> 45.9,> 45.9,8.2,12.8,> 35.4,35.4,–,–
CC1(C)CCc2c(sc3c2c(=O)n(-c2ccccc2)c2nncn32)C1,> 54.8,54.8,> 54.8,> 54.8,> 76.5,> 76.5,> 76.5,76.5,–,–
Cc1cc(CCCOc2c(C)cc(-c3noc(C(F)(F)F)n3)cc2C)on1 [PLECONARIL],0.13,42.8,> 42.8,0.51,0.31,0.013,0.083,53.5,–,–
CC(C)(C)C1CCc2c(sc3c2c(=O)n(-c2ccc(C(F)(F)F)cc2)c2nncn32)C1 (stereo not drawn),> 35.5,35.5,> 35.5,> 35.5,> 31.4,> 31.4,> 31.4,31.4,–,–
CC(C)(C)C1CCc2c(sc3c2c(=O)n(-c2ccccc2)c2nnc(-c4ccccc4)n32)C1 (stereo not drawn),> 31.9,31.9,> 31.9,> 31.9,> 8.7,> 8.7,> 8.7,8.7,–,–
CC(C)(C)C1CCc2c(sc3c2c(=O)n(-c2cccc(Cl)c2)c2nncn32)C1 (stereo not drawn),17.8,38.3,> 38.3,9.63,2.1,3.8,> 15,15,–,–
Cc1ccccc1-n1c(=O)c2c3c(sc2n2cnnc12)CC(C(C)(C)C)CC3 (stereo not drawn),9.83,39.1,9.22,3.44,8.8,10.1,> 35.4,35.4,–,–
CC1CCc2c(sc3c2c(=O)n(-c2ccccc2)c2nncn32)C1 (stereo not drawn),> 79,79,> 79,> 79,16.4,> 69,> 69,69,–,–
CC(C)(C)C1CCc2c(sc3c2c(=O)n(-c2ccc(Cl)cc2)c2nncn32)C1 (stereo not drawn),> 36.5,36.5,> 36.5,8.35,3.7,3.8,> 18.8,18.8,–,–
Cc1nnc2n(-c3ccccc3)c(=O)c3c4c(sc3n12)CC(C(C)(C)C)CC4 (stereo not drawn),> 45.1,45.1,> 45.1,> 45.1,4.3,4.6,> 35.9,35.9,–,–
Cc1ccc(-n2c(=O)c3c4c(sc3n3cnnc23)CC(C(C)(C)C)CC4)cc1 (stereo not drawn),14.3,32.8,12.9,1.94,1.8,1.8,2.4,11.1,–,–
O=c1c2c3c(sc2n2cnnc2n1-c1ccccc1)CCCC3,> 100,> 100,> 100,> 100,> 100,> 100,> 100,> 100,–,–
Cc1ccc(-c2ccc(-n3c(=O)c4c5c(sc4n4cnnc34)CC(C(C)(C)C)CC5)cc2)cc1 (stereo not drawn),55.4,> 100,46.8,47,> 16.9,> 16.9,> 16.9,16.9,–,–
O=C1CC2(CCCC2)CC(=O)N1CCCCN1CCN(c2ncccn2)CC1 [BUSPIRONE],–,–,–,–,–,–,–,–,0.119,3.52
CC1(C)Cc2c(sc3c2c(=O)n(-c2ccccc2)c2nncn32)C(C)(C)C1,> 9.09,9.09,> 9.09,> 9.09,> 9.6,> 9.6,> 9.6,9.6,–,–
CC(C)(C)C1CCc2c(sc3c2c(=O)n(-c2cccc(Br)c2)c2nncn32)C1 (stereo not drawn),15.6,32.9,> 32.9,13.2,3.5,15.9,20,26.3,–,–
CC(C)(C)C1CCc2c(sc3c2c(=O)n(-c2ccc(Br)cc2)c2nncn32)C1 (stereo not drawn),> 30.5,30.5,> 30.5,12.6,2,2.3,> 11,11,–,–

# Source: ChEMBL document CHEMBL4033733, “Enterovirus inhibitory activity of C-8-tert-butyl substituted 4-aryl-6,7,8,9-tetrahydrobenzo[4,5]thieno[3,2-e][1,2,4]triazolo[4,3-a]pyrimidin-5(4H)-ones” (Bioorg Med Chem Lett, 2017)
